Reference: ChEMBL document CHEMBL5058577, “EUbOPEN Chemogenomics Library 2 (Multiplex)” (2022)

Test system: HEK-293T
Assay: Multiplex assay against HEK293T
Format: toxicity, cell-based
Conditions: human
In short: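 Four dyes were applied at seeding to live cells: Hoechst33342, BioTracker Green Microtubule Cytoskeleton Dye, MitoTracker Red and Annexin V Alexa Fluor 680. Imaging after compound addition used a CQ1 microscope at 37°C and 5% CO2. CellPathfinder machine-learning gating then sorted cells into Hoechst high-intensity objects or normal cells, normal cells into healthy, pyknosed or fragmented nuclei, and pyknosed cells into mitotic or apoptotic, with tubulin, mitochondrial-mass and membrane-permeability phenotypes given as per cents of healthy-nucleus cells.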

[1] = 12 h, 1 µM, compound concentration 1 uM, replicate 1
[2] = 12 h, 1 µM, compound concentration 1 uM, replicate 2
[3] = 12 h, 10 µM, compound concentration 10 uM, replicate 1
[4] = 12 h, 10 µM, compound concentration 10 uM, replicate 2
[5] = 24 h, 1 µM, compound concentration 1 uM, replicate 1
[6] = 24 h, 1 µM, compound concentration 1 uM, replicate 2
[7] = 24 h, 10 µM, compound concentration 10 uM, replicate 1
[8] = 24 h, 10 µM, compound concentration 10 uM, replicate 2
[9] = 48 h, 1 µM, compound concentration 1 uM, replicate 1
[10] = 48 h, 1 µM, compound concentration 1 uM, replicate 2
[11] = 48 h, 10 µM, compound concentration 10 uM, replicate 1
[12] = 48 h, 10 µM, compound concentration 10 uM, replicate 2

Structure (SMILES): Nc1nc(-c2ccco2)c2cnn(Cc3ccccc3F)c2n1
- Population Apoptotic (%) [1]: 37%
- Population Fragmented Nuclei (%) [1]: 6%
- Population Healthy Nuclei (%) [1]: 76%
- Population Hoechst High Intensity Objects (%) [1]: 9%
- Population Membrane Permeable-Phenotype (%) [1]: 0%
- Population Mitochondria Different-Phenotype (%) [1]: 58%
- Population Mitotic Cells (%) [1]: 62%
- Population Normal (%) [1]: 90%
- Population Pyknosed Nuclei (%) [1]: 16%
- Population Tubulin-Different-Phenotype (%) [1]: 41%
- Total Cell Count [1]: 300
- Population Apoptotic (%) [2]: 36%
- Population Fragmented Nuclei (%) [2]: 5%
- Population Healthy Nuclei (%) [2]: 81%
- Population Hoechst High Intensity Objects (%) [2]: 11%
- Population Mitochondria Different-Phenotype (%) [2]: 64%
- Population Mitotic Cells (%) [2]: 63%
- Population Normal (%) [2]: 88%
- Population Pyknosed Nuclei (%) [2]: 13%
- Population Tubulin-Different-Phenotype (%) [2]: 23%
- Total Cell Count [2]: 404
- Population Apoptotic (%) [3]: 33%
- Population Fragmented Nuclei (%) [3]: 7%
- Population Healthy Nuclei (%) [3]: 73%
- Population Hoechst High Intensity Objects (%) [3]: 8%
- Population Membrane Permeable-Phenotype (%) [3]: 0%
- Population Mitochondria Different-Phenotype (%) [3]: 61%
- Population Mitotic Cells (%) [3]: 66%
- Population Normal (%) [3]: 91%
- Population Pyknosed Nuclei (%) [3]: 19%
- Population Tubulin-Different-Phenotype (%) [3]: 43%
- Total Cell Count [3]: 306
- Population Apoptotic (%) [4]: 40%
- Population Fragmented Nuclei (%) [4]: 6%
- Population Healthy Nuclei (%) [4]: 76%
- Population Hoechst High Intensity Objects (%) [4]: 12%
- Population Mitochondria Different-Phenotype (%) [4]: 68%
- Population Mitotic Cells (%) [4]: 60%
- Population Normal (%) [4]: 87%
- Population Pyknosed Nuclei (%) [4]: 17%
- Population Tubulin-Different-Phenotype (%) [4]: 26%
- Total Cell Count [4]: 265
- Population Apoptotic (%) [5]: 30%
- Population Fragmented Nuclei (%) [5]: 7%
- Population Healthy Nuclei (%) [5]: 77%
- Population Hoechst High Intensity Objects (%) [5]: 7%
- Population Membrane Permeable-Phenotype (%) [5]: 0%
- Population Mitochondria Different-Phenotype (%) [5]: 36%
- Population Mitotic Cells (%) [5]: 69%
- Population Normal (%) [5]: 92%
- Population Pyknosed Nuclei (%) [5]: 15%
- Population Tubulin-Different-Phenotype (%) [5]: 26%
- Total Cell Count [5]: 396
- Population Apoptotic (%) [6]: 28%
- Population Fragmented Nuclei (%) [6]: 9%
- Population Healthy Nuclei (%) [6]: 81%
- Population Hoechst High Intensity Objects (%) [6]: 5%
- Population Mitochondria Different-Phenotype (%) [6]: 46%
- Population Mitotic Cells (%) [6]: 71%
- Population Normal (%) [6]: 94%
- Population Pyknosed Nuclei (%) [6]: 9%
- Population Tubulin-Different-Phenotype (%) [6]: 17%
- Total Cell Count [6]: 514
- Population Apoptotic (%) [7]: 38%
- Population Fragmented Nuclei (%) [7]: 11%
- Population Healthy Nuclei (%) [7]: 67%
- Population Hoechst High Intensity Objects (%) [7]: 6%
- Population Membrane Permeable-Phenotype (%) [7]: 2%
- Population Mitochondria Different-Phenotype (%) [7]: 52%
- Population Mitotic Cells (%) [7]: 61%
- Population Normal (%) [7]: 93%
- Population Pyknosed Nuclei (%) [7]: 21%
- Population Tubulin-Different-Phenotype (%) [7]: 31%
- Total Cell Count [7]: 334
- Population Apoptotic (%) [8]: 35%
- Population Hoechst High Intensity Objects (%) [8]: 10%
- Population Membrane Permeable-Phenotype (%) [8]: 0%
- Population Mitochondria Different-Phenotype (%) [8]: 59%
- Population Mitotic Cells (%) [8]: 64%
- Population Normal (%) [8]: 89%
- Population Tubulin-Different-Phenotype (%) [8]: 23%
- Total Cell Count [8]: 328
- Population Apoptotic (%) [9]: 32%
- Population Fragmented Nuclei (%) [9]: 12%
- Population Healthy Nuclei (%) [9]: 75%
- Population Hoechst High Intensity Objects (%) [9]: 3%
- Population Membrane Permeable-Phenotype (%) [9]: 1%
- Population Mitochondria Different-Phenotype (%) [9]: 31%
- Population Mitotic Cells (%) [9]: 67%
- Population Normal (%) [9]: 96%
- Population Pyknosed Nuclei (%) [9]: 12%
- Population Tubulin-Different-Phenotype (%) [9]: 18%
- Total Cell Count [9]: 641
- Population Apoptotic (%) [10]: 28%
- Population Fragmented Nuclei (%) [10]: 14%
- Population Healthy Nuclei (%) [10]: 78%
- Population Hoechst High Intensity Objects (%) [10]: 4%
- Population Mitochondria Different-Phenotype (%) [10]: 21%
- Population Mitotic Cells (%) [10]: 71%
- Population Normal (%) [10]: 95%
- Population Pyknosed Nuclei (%) [10]: 7%
- Population Tubulin-Different-Phenotype (%) [10]: 14%
- Total Cell Count [10]: 769
- Population Apoptotic (%) [11]: 36%
- Population Fragmented Nuclei (%) [11]: 16%
- Population Healthy Nuclei (%) [11]: 73%
- Population Hoechst High Intensity Objects (%) [11]: 7%
- Population Membrane Permeable-Phenotype (%) [11]: 0%
- Population Mitochondria Different-Phenotype (%) [11]: 42%
- Population Mitotic Cells (%) [11]: 63%
- Population Normal (%) [11]: 92%
- Population Pyknosed Nuclei (%) [11]: 9%
- Population Tubulin-Different-Phenotype (%) [11]: 19%
- Total Cell Count [11]: 412
- Population Apoptotic (%) [12]: 28%
- Population Fragmented Nuclei (%) [12]: 13%
- Population Healthy Nuclei (%) [12]: 74%
- Population Mitochondria Different-Phenotype (%) [12]: 43%
- Population Mitotic Cells (%) [12]: 71%
- Population Pyknosed Nuclei (%) [12]: 12%
- Population Tubulin-Different-Phenotype (%) [12]: 15%
- Total Cell Count [12]: 398
